Results: PubChem BioAssay
Unmarked numbers belong to inactive results. Inconclusive results are not listed. Active and inactive are the calls of the source.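 Rule for the calls, unless noted: active = cell viability at or below a set limit in both duplicate runs, the limit being the all-compound median minus 4 SD (cut at about 23% in these data, passing the limit was not always enough); inconclusive = no clear call, values can overlap the other calls; inactive = the rest.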

Legend:
[1] = S. cerevisiae growth inhibition in permissive medium (OD615), pilot counter-assay for S. cerevisiae lifespan shortening project, permissive growth control (AID 705;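 active = growth inhibition above 25% in both replicates, a cutoff set 3 SD above the mean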); details: OD615, 24 h, at 10 µM, hits give high values
Summary of the method: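 assay system = Saccharomyces cerevisiae strain carrying genetically modified DeaD replicative-lifespan system | technique = absorbance (optical density) at 615 nm | buffer or medium = permissive raffinose/galactose medium | timing = cells pre-grown 4 h, then 24 h compound exposure, 30 °C humidified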

[2] = S. cerevisiae growth inhibition in restrictive medium, OD615, pilot screen, restrictive growth control, yeast lifespan reduction project (AID 706;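 active = growth inhibition above a set limit, 3 SD over mean compound inhibition, in both replicates, cut at about 43% in these data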;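 note: modified DeaD lifespan yeast strain shifted to restrictive glucose medium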); details: OD615, 48 h, at 10 µM, hits give high values
Summary of the method: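 System: modified S. cerevisiae. Buffer or medium: CSMM-D glucose medium. Incubation: 4 h pre-growth plus 48 h compound exposure, 30 °C. Detection: absorbance (optical density) measured at 615 nm.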

[3] = doxorubicin toxicity protection in MRP-1 cells – H69AR cells, CellTiter-Glo, duplicate, MRP-1 activator project, pilot screen (AID 807;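 active = viability increase at or above a cutoff of the median across tested compounds plus 3 SD, cut at about 8.5% in these data, passing the limit was not always enough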;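 note: compound pretreatment 18-22 h then 72 h combined with doxorubicin; 0% = doxorubicin alone and 100% = vehicle without doxorubicin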); details: H69AR viability with doxorubicin, CellTiter-Glo luminescence; at 10 µM; hits give high values
[4] = viability of HCT116 without oncogenic beta-catenin – human colon tumor cells, pilot screen (AID 823); details: HCT116 beta-catenin knockout viability, CellTiter-Glo, 60 h; at 10 µM; hits give low values;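 note: 0% = wells killed by 20 µM Hyamine and 100% = untreated DMSO cell wells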
[5] = viability of PTEN-null HCT116 cells – cell-based, HCT116 clonal line, CellTiter-Glo, pilot screen (AID 824;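 active = viability at or below 27.92% in each of two runs, the all-compound median minus 4 SD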;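 note: 0% = 20 µM Hyamine control and 100% = vehicle cell control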); details: HCT116 PTEN-deleted viability, 60 h, at 10 µM, hits give low values
[6] = RAM pathway blockade in budding yeast – dse1pr::URA3 reporter, 5-FOA selection, pilot screen (AID 869;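 active = inhibition over a set limit, the all-compound mean plus 3 SD, in both replicate runs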;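 note: 0% = DMSO wells with no growth and 100% = 10 µM 1-NA-PP1 with full growth; RAM network block rescues cells from 5-FOA so hits raise OD615 growth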); details: S. cerevisiae dse1pr::URA3 5-FOA growth, OD615, 2 d; at 10 µM; hits give high values; strain carries analog-sensitive mutant Cbk1 kinase
[7] = RAM signaling pathway blockade in yeast – S. cerevisiae, Pdr1DBD-CYC8 efflux-inhibited sensitized strain, primary screen (AID 1298;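 active = RAM network inhibition above 8.4% in each of two replicates, 3 SD over the compound average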;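 note: 0% = DMSO untreated cells without growth and 100% = 10 µM 1-NA-PP1 full growth; higher means more yeast growth rescued from 5-FOA killing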); details: S. cerevisiae cbk1-as DSE1-URA3 strain, 5-FOA growth OD615, 2 d; at 50 µM; hits give high values

Row | Structure (SMILES) | growth inhibition [1] | growth inhibition [2] | viability increase [3] | viability [4] | viability [5] | inhibition [6] | RAM network inhibition [7]
1 | COc1ccc(-n2c(Cc3cccn3C)nnc2SCC(=O)N2CCCC2)cc1 | 11.1% | 49.5% (active) | -0.77% | 96.1% | 98.5% | 0.04% | 0.93%
2 | CCc1ccc(N(CC(=O)NC2CCCCC2)S(=O)(=O)c2c(C)noc2C)cc1 | -9.43% | -2.85% | -1.23% | 92.2% | 92.3% | 2.05% | 4.91%
3 | O=C(Nc1ccccc1)c1ccccc1O | 1.28% | 13.7% | -1.14% | 92.2% | 83.2% | -0.42% | -1.46%
4 | COc1ccc(NC(=O)c2cnc3ccccn3c2=O)cc1OC | -5.08% | 4.28% | -0.04% | 101% | 91.3% | 0.665% | 1.96%
5 | COCCn1c(=O)[nH]c2cc(C(=O)NC3CCCCCC3)ccc2c1=O | -17.4% | -10.9% | -3.33% | 93.7% | 87.6% | 6.66% (active) | 4.43%
6 | O=C(NCc1ccc(Cl)c(Cl)c1)c1ccco1 | -5.02% | -2.23% | -3.58% | 90.8% | 84.9% | 1.23% | 3.74%
7 | CCOC(=O)N1CCN(C(=O)Cn2c(=O)sc3ccccc32)CC1 | -1.79% | -7.62% | -0.84% | 100% | 97.6% | 1.68% | 5.71%
8 | CCOC(=O)N1CCN(c2ncnc3nc[nH]c23)CC1 | -8.7% | -10.1% | -1.85% | 109% | 106% | 0.595% | 4.23%
9 | CC1COC2C(O1)N(S(C)(=O)=O)CCN2S(C)(=O)=O (configuration not stated) | -7.71% | -12.4% | 0.34% | 99.3% | 101% | 0.68% | 2.6%
10 | CNc1oc(-c2ccccc2)nc1C#N | 1.34% | 21.3% | 2.14% | 101% | 102% | -0.58% | 5.84%
11 | Cn1c(=O)c2c(nc(-n3ccnc3)n2Cc2ccc(Cl)cc2Cl)n(C)c1=O | -10.2% | -2.64% | -4.31% | 89.2% | 80.4% | 1.17% | 5.62%
12 | CC(C)NS(=O)(=O)c1ccc2c(c1)oc(=O)n2C | -2.26% | 2.4% | -0.75% | 106% | 98.7% | -0.14% | 0.91%
13 | CCOc1ccc(-c2nc(CSc3nncs3)cs2)cc1OC | 4.37% | 16.2% | -3.61% | 84.1% | 82% | 0.655% | 5.42%
14 | COc1cc(C2C(C(=O)c3cccs3)=C(O)C(=O)N2Cc2ccco2)cc(OC)c1OC (configuration not stated) | -6.95% | -3.81% | -4.93% | 93.1% | 92.4% | 2.94% | 5%
15 | CCOc1ccc2[nH]c(C)c(CN(C)C)c(=O)c2c1 | 1.46% | 9.84% | -1.41% | 99.4% | 95.1% | -0.27% | 4.03%
16 | CC(C)(C)Nc1ncnc2c1cnn2-c1ccccc1 | -3.38% | 17.3% | 2% | 92.3% | 90.3% | 1.31% | -2.37%
17 | CC1CCN(CCCn2c(=S)[nH]c3ccccc3c2=O)CC1 | 1.02% | 10.3% | -2.18% | 91.3% | 93.7% | 1.1% | 0.66%
18 | O=C(NCCCN1CCOCC1)C1CCC(=O)N1CCc1ccccc1 (configuration not stated) | -0.765% | -7.29% | -0.18% | 103% | 96.7% | 3.66% | 0.63%

Row | Structure (SMILES) | growth inhibition [1] | growth inhibition [2] | viability increase [3] | viability [4] | viability [5] | inhibition [6] | RAM network inhibition [7]
19 | Oc1c(C(c2ccccc2)N2CCN(Cc3ccccc3)CC2)sc2ncnn12 (configuration not stated) | -6.68% | -5.08% | 1.62% | 89.7% | 84.7% | 1.79% | 0.68%
20 | CCOC(=O)Cn1c(=O)oc2cc(S(=O)(=O)N(C)Cc3ccco3)ccc21 | -13.2% | -14% | -4.08% | 99.9% | 94.1% | 3.37% | 4.56%
21 | CCCCN(C)C(=O)c1c[nH]c2ccc(S(=O)(=O)N3CCOCC3)cc2c1=O | -5.67% | -15.5% | 0.64% | 109% | 98.8% | 2.05% | 5.01%
22 | O=C(NC1CCCCCCC1)c1cnccn1 | 0.775% | 10.4% | -0.43% | 103% | 93.7% | 1.72% | 1.71%
23 | CCOC(=O)C1=C(O)CSC1=Nc1ccc(Cl)cc1 | -7.6% | -10.1% | -1.62% | 107% | 99.8% | 1.17% | 7.14%
24 | c1ccc2c(c1)nc1n2CCN1CCNC1CCCCC1 | -11.4% | -11.7% | -1.96% | 94.2% | 98.6% | 0.065% | 1.2%
25 | CCOCCn1c(N(C)Cc2ccccc2)nc2c1c(=O)[nH]c(=O)n2C | -10.9% | -6.11% | 0.04% | 101% | 95.6% | 0.985% | 5.77%
26 | COc1ccc(OC)c(CN2C(=O)c3ccccc3C2C(=O)NCc2cccnc2)c1 (configuration not stated) | -6.83% | 2.58% | 0.05% | 106% | 97.6% | 0.155% | 4.09%
27 | Cc1nc2sc(C(c3ccco3)N3CCC(C)CC3)c(O)n2n1 (configuration not stated) | -6.81% | 1.09% | -1.29% | 102% | 103% | 0.77% | 2.81%
28 | CCOc1ccc(C2N(c3ccc(Cl)cc3)C(=O)C3CCCN32)cc1OC (configuration not stated) | -2.75% | -6.81% | -1.98% | 98.7% | 95.8% | -0.115% | 5.42%
29 | CCC(O)CNc1nc(SC)nc2sc3c(c12)CCN(C)C3 (configuration not stated) | -7.7% | -14.2% | -3.74% | 99.2% | 91.2% | 2.08% | 0.46%
30 | CCOCCCNC(=O)c1cc2c(-c3ccc(Cl)cc3)nn(C)c2s1 | 7.49% | 11% | -6.53% | 62.2% | 56.8% | 2.62% | 1.34%
31 | Cc1coc2c(C)c3oc(=O)c4c(c3cc12)CCCC4 | -10.3% | -13.6% | -5.04% | 81.3% | 59% | 2.46% | 5.02%
32 | COCCn1c(SCCN2CCOCC2)nc2c1c(=O)[nH]c(=O)n2C | -0.205% | -4.84% | 0.95% | 104% | 101% | 1.45% | 5.47%
33 | CC(=O)NCC(=O)N(c1ccccc1)C1(C(=O)NC2CCCCC2)CCCCC1 | -3.84% | 6.72% | -2.01% | 103% | 98.3% | 0.165% | -0.7%
34 | COCCNC(=O)CN1CCOc2ccccc21 | -22.5% | 14.5% | -4.65% | 94.6% | 102% | 0.98% | 3.11%
35 | Cc1cc2oc3c(c(=O)c2cc1C)C(c1ccc(C(C)C)cc1)N(CCCN1CCOCC1)C3=O (configuration not stated) | -7.04% | -2.79% | -3.45% | 95.8% | 86.5% | 1.31% | 4.42%
36 | CC(=O)Nc1ccc(NC(=O)c2ccco2)cc1 | -9.41% | -14.5% | -2.09% | 94.1% | 96.8% | -0.19% | 2.4%
